Source: PubChem BioAssay
In the library only some 1.1% were active in any assay of this set; here they are far more common.
PMI act hi M6P: activators of human phosphomannose isomerase at near-saturating mannose 6-phosphate | AID 1216 | coupled PMI enzyme assay, resazurin fluorescence, 20 min; hits give high values; 1 = untreated enzyme, 0 = substrate-free blank | activation factor at 20 µM | hit rate 0.34% among 190,000 | P34949;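 active means activation factor of 2 or more at 20 µM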
Target sequence (P34949 whole entry, looked up): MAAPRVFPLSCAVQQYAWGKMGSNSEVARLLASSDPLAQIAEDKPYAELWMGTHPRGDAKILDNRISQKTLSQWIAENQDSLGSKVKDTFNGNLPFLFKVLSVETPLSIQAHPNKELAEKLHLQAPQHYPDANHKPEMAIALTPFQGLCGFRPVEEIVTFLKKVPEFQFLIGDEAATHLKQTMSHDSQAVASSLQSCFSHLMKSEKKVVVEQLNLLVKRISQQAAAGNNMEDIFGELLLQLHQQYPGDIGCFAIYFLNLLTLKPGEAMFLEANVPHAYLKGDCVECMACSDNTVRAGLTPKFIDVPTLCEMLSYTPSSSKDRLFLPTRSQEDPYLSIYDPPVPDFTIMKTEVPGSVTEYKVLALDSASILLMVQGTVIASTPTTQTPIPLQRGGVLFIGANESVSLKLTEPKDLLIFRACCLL
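assay system = human phosphomannose isomerase with PGI, G6PDH, diaphorase coupling enzymes | quantity = 15 ng/mL PMI | incubation = enzyme reaction with compound 20 min at room temperature | medium = HEPES pH 7.4 buffer with MgCl2 and Tween-20 | compound dosing = one concentration, 20 µM, in 1% DMSO | measured by = Diaphorase-driven resazurin-to-resorufin fluorescence, excitation 544, emission 590 nm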
PMI activator: phosphomannose isomerase (human) activation. P34949. hit rate 0.005% among 190,000. purified human PMI, coupled resazurin fluorescence, 20 min; hits give high values; 1 = vehicle control, 0 substrate-free wells. activation factor at 20 µM. AID 1214;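 active means activation factor of 2 or more at 20 µM, relative to plate controls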
Diaph inh CS: inhibits diaphorase or chemically oxidizes, flagging diaphorase assay artifacts; diaphorase resazurin-to-resorufin fluorescence, NADH, 16 min; bacterial (C. kluyveri) enzyme, not human; inhibition, % at 20 µM; hit rate 0.69% among 190,000; AID 1217;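 active means primary screen inhibition at 20 µM above a set limit, cut at about 50% in these data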;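 further: plate controls were DMSO with full reaction for no effect and wells lacking NADH for full effect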
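material = Clostridium kluyveri diaphorase enzyme | amount = 0.14 U/mL diaphorase, enzyme working solution | schedule = incubation 16 min, room temperature | detection = fluorescence of resorufin formed from resazurin, Ex 544/Em 590 nm | benchmarks = positive control minus NADH, DMSO neutral control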
Diaphorase act: counter-screen for diaphorase-based assays: diaphorase activators and chemical reducers; Diaphorase/resazurin coupled assay, resorufin fluorescence, 16 min; hits give high values; 1 = vehicle wells, 0 = NADH-free wells; activation factor at 20 µM; hit rate 0.005% among 190,000;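 active means diaphorase activity raised at least twofold by the compound at 20 µM; inactive means activation factor below 2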
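Assay system: bacterial diaphorase enzyme (C. kluyveri) / Input: enzyme 0.07 U/mL final / Medium: 50 mM HEPES pH 7.4 with 4.542 mM MgCl2, 0.005% Tween 20 / Doses: single compound dose of 20 µM, 1% DMSO final / Incubation: 16 min enzyme reaction, ambient temperature / Signal: fluorescence, excitation 544 nm and emission 590 nm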
G6PDH CS: L. mesenteroides G6PDH inhibition counter-screen; Purified L. mesenteroides G6PDH, diaphorase/resazurin coupled fluorescence, 45 min; inhibition, % at 5 µM; hit rate 0.12% among 200,000; AID 1020; in the data active means inhibition above about 50%
* hit, by the source's call.

SMILES | PMI act hi M6P | PMI activator | Diaph inh CS | Diaphorase act | G6PDH CS
Cc1cc(-c2csc(N)n2)c(C)n1CCC(C)C | 1.9 | 1.6 | 17 | 0.8 | 6
CCOC(=O)C1=C(O)/C(=C/c2ccc(OCC(=O)O)c(OCC)c2)SC1=Nc1ccc(C)cc1 | 0.9 | 1 | 62* | 0.4 | 15
COc1ccc(NC(=S)N(C)CC2COc3ccccc3O2)cc1 (stereo not drawn) | 1 | 1 | 3 | 1 | 5
O=C(CSc1nc2c(cnn2-c2ccc(F)cc2)c(=O)[nH]1)N1CCCc2ccccc21 | 1 | 1 | 63* | 0.4 | 0
CC(=O)Nc1ccc(C(=O)OCC(=O)N(Cc2ccccc2)C(C)(C)C)cc1 | 0.8 | 1 | 54* | 0.5 | 0
CC(C)(CNS(C)(=O)=O)SCc1ccc(Cl)cc1 | 1.1 | 1.1 | 14 | 0.9 | 4
O=C(O)c1ccccc1-c1ccc(/C=c2\sc3nc4cc(Br)cnc4n3c2=O)o1 | 1.1 | 1.1 | 56* | 0.4 | 16
CCCN1CCCc2cc(CN)ccc21 | 0.5 | 0.5 | 32 | 0.7 | 54*
CCO[C@H]1OC(C(=O)N2CCN(C)CC2)=C[C@@H](c2ccc(C(F)(F)F)cc2)[C@@H]1CCCO | 1 | 0.9 | 74* | 0.3 | 18
CC(=Nc1ccccc1)Nc1ccccc1 | 1 | 1 | 5 | 0.9 | -2
Cn1nnc2c(sc3nc(N4CCOCC4)c4c(c32)CCCC4)c1=O | 0.9 | 0.9 | 18 | 0.8 | -42
Cc1cccc(/C=N/NC(=O)C(C)Nc2cccc3ccccc23)n1 (stereo not drawn) | 1.7 | 1.3 | 28 | 0.7 | 50*
C/C(=N\Nc1cccc(Cl)c1)c1ccc(-n2ccnc2)cc1 | 2.6* | 1.8 | 6 | 0.9 | -3
N#Cc1c2nc3ccccc3nc2n2cc(NC(=O)c3ccc(F)cc3)ccc12 | 1.2 | 0.9 | 90* | 0.1 | 34
CC(C)CC(c1nnnn1Cc1ccc(F)cc1)N1CCC(C(N)=O)CC1 (stereo not drawn) | 0.9 | 1 | 16 | 0.8 | -2
COc1cc2c(c3oc(-c4ccccc4)cc(=O)c13)C=CC(C)(C)O2 | 1 | 1 | 82* | 0.2 | 23
Cc1ccc(NC(=O)CSc2nnc(-c3cccnc3)n2CCN2CCCCC2)cc1 | 1 | 1.1 | -1 | 1 | 8
CCOC(=O)c1cc2c(=O)n3ccccc3nc2n(Cc2ccco2)c1=NC(=O)c1ccccc1OC | 1 | 1.2 | 80* | 0.2 | -1
Fc1ccc(N/N=C(/c2ccccc2)c2ccccn2)cc1 | 2* | 1.4 | 20 | 0.8 | -12
COc1cc(OC)c2c(=O)cc(-c3ccccc3)oc2c1 | 1 | 1 | 55* | 0.4 | 8
COc1ccccc1C(c1nnnn1CCc1ccccc1)N1CCCCCC1 (stereo not drawn) | 1 | 0.9 | 13 | 0.9 | 13
O=C(CC1Nc2cccc3cccc(c23)NC1=O)Nc1ccc(F)cc1 (stereo not drawn) | 0.5 | 0.9 | 37 | 0.6 | 13
Oc1c(C(c2cccs2)N2CCN(c3ccccc3)CC2)ccc2cccnc12 (stereo not drawn) | 0.5 | 0.4 | 38 | 0.6 | 10
CCC1=C/C(=C/c2sc3ccccc3[n+]2CC)CC(C)(C)C1 | 2.3* | 1.6 | 17 | 0.8 | -3
O=S(NCc1ccccc1)C12CC3CC(CC(C3)C1)C2 (stereo not drawn) | 0.9 | 0.9 | 4 | 1 | 1
SMILES | PMI act hi M6P | PMI activator | Diaph inh CS | Diaphorase act | G6PDH CS
Oc1ccc(CN2CCCc3ccccc32)c2cccnc12 | 0.5 | 0.5 | 77* | 0.2 | -14
Nc1cc2nsnc2cc1Br | 0.5 | 0.4 | 41 | 0.6 | 58*
CC1=C(C)C(=O)N(c2ccccn2)C1=O | 1.1 | 1.2 | 1 | 1 | 10
CC1(C)CC(=O)C2=C(C1)c1c(ccc3ccccc13)NC2c1ccco1 (stereo not drawn) | 1 | 1 | 22 | 0.8 | 6
CCOc1cc(/C=N\Nc2nc(Nc3ccccc3)nc(N3CCOCC3)n2)ccc1OC(=O)c1ccco1 | 0.9 | 0.8 | 16 | 0.8 | 8
C/C(=N\Nc1cccc(C(=O)O)c1)c1ccc(Cl)s1 | 2.6* | 1.8 | 10 | 0.9 | -1
CCn1c(C)c(C(C)=O)c(N2CCN(c3ccccn3)CC2)nc1=S | 1 | 1 | 62* | 0.4 | 2
